Measurements as given in ChEMBL document CHEMBL3351301, “Synthesis of triazole Schiff bases: novel inhibitors of nucleotide pyrophosphatase/phosphodiesterase-1” (Bioorg Med Chem, 2014).
Activity calls are given as the source filed them. The rule behind the calls is not given here.

Assays:
[1] = Cytotoxicity against human PC3 cells; assay type: functional, cell-based; conditions: PC-3
[2] = Inhibition of snake venom NPP1 using bis(p-nitrophenyl)phosphate preincubated for 30 mins by spectrophotometry; design: species or system Serpentes
Summary of the method: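 Snake venom PDE1/NPP1 at 7.42 × 10^-4 units, dissolved in cold deionized water. Assay in 33 mM Tris-HCl pH 8.8 with 30 mM magnesium acetate cofactor. Preincubated 30 min at 37 °C, then started with 0.33 mM bis(p-nitrophenyl)phosphate (total). p-Nitrophenol release read at 410 nm. Initial rates taken as Vmax/min and % inhibition calculated against control. Triplicates; IC50 derived by enzyme-kinetics fitting.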

[3] = biological target: Carbonic anhydrase (Homo sapiens) (UniProt P00918+P43166+P00915+P07451+P23280+O43570+Q9ULX7+Q16790+P22748+Q8N1Q1+Q9Y2D0+P35218); test: Inhibition of carbonic anhydrase (unknown origin); assay type: protein assay

SMILES | IC50 [1] [µM] | IC50 ([2]; read-out: IC50) [µM] | inhibition [3] | IC50 [2]
Oc1cccc(/C=N/n2cnnc2)c1O | > 30 | 153 | inactive | –
Oc1ccc(Cl)cc1/C=N/n1cnnc1 | > 30 | 251 | inactive | –
Oc1ccc(/C=N/n2cnnc2)cc1 | > 30 | – | – | Not Active
COc1cccc(/C=N/c2nnc[nH]2)c1O | > 30 | – | – | Not Active
CCOc1ccc(/C=N/c2nnc[nH]2)c(O)c1 | > 30 | – | – | Not Active
CCOc1cccc(/C=N/n2cnnc2)c1O | > 30 | – | – | Not Active
Oc1ccccc1/C=N/c1nnc[nH]1 | > 30 | – | – | Not Active
CN(C)c1ccc(/C=N/c2nnc[nH]2)cc1 | > 30 | 132 | inactive | –
COc1ccc(/C=N/n2cnnc2)cc1OC | > 30 | – | – | Not Active
Oc1ccccc1/C=N/n1cnnc1 | > 30 | – | – | Not Active
COc1cccc(/C=N/n2cnnc2)c1O | > 30 | – | – | Not Active
O=[N+]([O-])c1ccc(/C=N/c2nnc[nH]2)cc1 | > 30 | – | – | Not Active
CSc1ccc(/C=N/n2cnnc2)cc1 | > 30 | – | – | Not Active
O=C(O)CN(CCN(CC(=O)O)CC(=O)O)CC(=O)O [EDETIC ACID] | – | 278 | – | –
Brc1ccc(/C=N/n2cnnc2)cc1 | > 30 | 823 | – | –
Clc1ccc(/C=N/c2nnc[nH]2)c(Cl)c1 | > 30 | – | – | Not Active
Oc1c(Br)cc(Br)cc1/C=N/c1nnc[nH]1 | > 30 | – | – | Not Active
COc1ccc(/C=N/c2nnc[nH]2)cc1OC | > 30 | – | – | Not Active
Cc1ccc(O)c(/C=N/c2nnc[nH]2)c1 | > 30 | – | – | Not Active
Oc1ccc(Br)cc1/C=N/n1cnnc1 | > 30 | 405 | – | –
CSc1ccc(/C=N/c2nnc[nH]2)cc1 | > 30 | – | – | Not Active
COc1ccc(/C=N/n2cnnc2)cc1 | > 30 | – | – | Not Active
CCOc1ccc(/C=N/n2cnnc2)cc1 | > 30 | – | – | Not Active
Oc1cccc(/C=N/n2cnnc2)c1 | > 30 | – | – | Not Active
Oc1cc(O)c(/C=N/n2cnnc2)c(O)c1 | > 30 | 1160 | – | –
Oc1c(Cl)cc(Cl)cc1/C=N/c1nc[nH]n1 | > 30 | – | – | Not Active
